Test results: paper PMC9340768 (Journal of Medicinal Chemistry, 2022)

Experiments:
[1] = Pharmacokinetics in Sprague-Dawley rats; conditions: rat, in vivo, iv, 2 mg/kg
CD137 = CD137 (Homo sapiens, UniProt Q07011+Q96NY8); test: HT1376/CD137 reporter coculture assay; format: cell-based
[2] = system: human PBMCs cocultured with HT1376; test: PBMC/HT1376 coculture cytokine secretion assay; format: cell-based; conditions: anti-CD3 stimulated PBMCs with HT1376
How it was run: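 Frozen healthy-donor human PBMCs were thawed, washed in PBS with benzonase and resuspended in RPMI with 10% heat-inactivated FBS, HEPES and glutamine. PBMCs (1 × 10^6/mL) were plated with tumor cells (1 × 10^5/mL) at 10:1, stimulated with soluble anti-CD3 OKT3 (100 ng/mL), and given diluted test compound. Incubation was 2 days at 37 °C, 5% CO2. Supernatant IFNγ and IL-2 were measured by Luminex; four-parameter fit, n = 3.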

[3] = 1:2 (BCY10918) vs 1:1 (BCY10572)

Chain of CD137 (Q07011 24-255): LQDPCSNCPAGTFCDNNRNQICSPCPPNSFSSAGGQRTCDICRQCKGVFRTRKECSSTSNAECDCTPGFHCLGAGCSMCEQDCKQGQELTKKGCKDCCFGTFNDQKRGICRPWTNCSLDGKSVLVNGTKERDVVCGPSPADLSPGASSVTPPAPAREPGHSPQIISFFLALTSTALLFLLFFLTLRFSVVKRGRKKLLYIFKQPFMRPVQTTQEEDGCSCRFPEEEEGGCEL
Chain of CD137 (Q96NY8 32-510): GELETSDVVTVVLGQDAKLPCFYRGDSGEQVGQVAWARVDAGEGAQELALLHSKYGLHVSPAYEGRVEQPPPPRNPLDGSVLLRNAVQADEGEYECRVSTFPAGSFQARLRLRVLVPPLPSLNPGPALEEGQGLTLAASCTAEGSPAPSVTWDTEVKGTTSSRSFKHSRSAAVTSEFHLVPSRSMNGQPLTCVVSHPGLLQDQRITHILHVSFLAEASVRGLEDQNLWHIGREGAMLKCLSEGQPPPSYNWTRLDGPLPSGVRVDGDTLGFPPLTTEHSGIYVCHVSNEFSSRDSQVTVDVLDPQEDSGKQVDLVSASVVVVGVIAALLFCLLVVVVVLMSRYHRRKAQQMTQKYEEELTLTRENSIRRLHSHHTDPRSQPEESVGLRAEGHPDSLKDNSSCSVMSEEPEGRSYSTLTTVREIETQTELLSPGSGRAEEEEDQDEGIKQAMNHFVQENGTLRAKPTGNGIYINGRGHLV

With `CCCC[C@@H]1NC(=O)[C@H](Cc2ccc(O)cc2)NC(=O)[C@@H]2CCCN2C(=O)[C@H](CC(=O)O)NC(=O)[C@H](C)NC(=O)[C@H](Cc2ccccc2)NC(=O)[C@@H]2CSCCC(=O)N3CN(CN(C3)C(=O)CCSC[C@@H](C(=O)N[C@@H](C)C(N)=O)NC1=O)C(=O)CCSC[C@H](NC(C)=O)C(=O)N[C@@H](CC(C)(C)C)C(=O)N1CCC[C@H]1C(=O)N[C@@H](CCC(=O)O)C(=O)N[C@H](CCCCNC(=O)CCc1cn(CCOCCOCCOCCOCCOCCOCCOCCOCCOCCOCCNC(=O)c3cc(C(=O)NCCOCCOCCOCCOCCOCCOCCOCCOCCOCCOCCn4cc(CCC(=O)NCCCC[C@H]5NC(=O)[C@H](CCC(=O)O)NC(=O)[C@@H]6CCCN6C(=O)[C@H](CC(C)(C)C)NC(=O)[C@@H](NC(C)=O)CSCCC(=O)N6CN7CN(C6)C(=O)CCSC[C@H](NC(=O)[C@H](Cc6ccc(O)cc6)NC(=O)[C@@H]6CCCN6C5=O)C(=O)N[C@@H](Cc5ccccc5)C(=O)N[C@@H](C)C(=O)N[C@@H](CC(=O)O)C(=O)N5CCC[C@H]5C(=O)N[C@@H](Cc5ccc(O)cc5)C(=O)N[C@@H](CCCC)C(=O)N[C@H](C(=O)N[C@@H](C)C(N)=O)CSCCC7=O)nn4)cc(C(=O)NCCOCCOCCOCCOCCOCCOCCOCCOCCOCCOCCn4cc(CCC(=O)N[C@H]5CSCCC(=O)N6CN7CN(C6)C(=O)CCSC[C@H](NC(=O)[C@@H](CC(=O)O)NC(=O)[C@H](Cc6cccc8ccccc68)NC(=O)[C@@H]6CCCN6C5=O)C(=O)N[C@@H](CCSC)C(=O)N[C@@H](CCCCNC(=N)N)C(=O)N[C@@H](CC(=O)O)C(=O)N[C@@H](Cc5c[nH]c6ccccc56)C(=O)N[C@@H](CO)C(=O)N[C@@H]([C@@H](C)O)C(=O)N5CCC[C@H]5C(=O)N5C[C@H](O)C[C@H]5C(=O)N[C@@H](Cc5c[nH]c6ccccc56)C(=O)N[C@H](C(N)=O)CSCCC7=O)nn4)c3)nn1)C(=O)N1CCC[C@H]1C(=O)N[C@@H](Cc1ccc(O)cc1)C(=O)N2` [BCY10918] the half-life [1] was 1.8 h, the “improvement in EC50” value (CD137; [3]) was 8.3 fold and the “improvement in Emax” value (CD137; [3]) was 2.0 fold.

`CCCC[C@@H]1NC(=O)[C@H](Cc2ccc(O)cc2)NC(=O)[C@@H]2CCCN2C(=O)[C@H](CC(=O)O)NC(=O)[C@H](C)NC(=O)[C@H](Cc2ccccc2)NC(=O)[C@@H]2CSCCC(=O)N3CN(CN(C3)C(=O)CCSC[C@H](NC(C)=O)C(=O)N[C@@H](CC(C)(C)C)C(=O)N[C@@H](CCC(=O)O)C(=O)N[C@@H](CCC(=O)O)C(=O)N[C@H](CCCCNC(=O)CCc3cn(CCOCCOCCOCCOCCOCCC(=O)N[C@H]4CSCCC(=O)N5CN6CN(C5)C(=O)CCSC[C@H](NC(=O)[C@@H](CC(=O)O)NC(=O)[C@H](Cc5cccc7ccccc57)NC(=O)[C@@H]5CCCN5C4=O)C(=O)N[C@@H](CCSC)C(=O)N[C@@H](CCCCNC(=N)N)C(=O)N[C@@H](CC(=O)O)C(=O)N[C@@H](Cc4c[nH]c5ccccc45)C(=O)N[C@@H](CO)C(=O)N[C@@H]([C@@H](C)O)C(=O)N4CCC[C@H]4C(=O)N4C[C@H](O)C[C@H]4C(=O)N[C@@H](Cc4c[nH]c5ccccc45)C(=O)N[C@H](C(N)=O)CSCCC6=O)nn3)C(=O)N3CCC[C@H]3C(=O)N[C@@H](Cc3ccc(O)cc3)C(=O)N2)C(=O)CCSC[C@@H](C(N)=O)NC1=O` [BCY12377] showed a clearance ([1]; CL (mL/min/kg), SD rats, 2 mg/kg IV bolus) of 7.8 mL/min/kg.

With `CCCC[C@@H]1NC(=O)[C@H](Cc2ccc(O)cc2)NC(=O)[C@@H]2CCCN2C(=O)[C@H](CC(=O)O)NC(=O)[C@H](C)NC(=O)[C@H](Cc2ccccc2)NC(=O)[C@@H]2CSCCC(=O)N3CN(CN(C3)C(=O)CCSC[C@@H](C(=O)N[C@@H](C)C(N)=O)NC1=O)C(=O)CCSC[C@H](NC(C)=O)C(=O)N[C@@H](CC(C)(C)C)C(=O)N1CCC[C@H]1C(=O)N[C@@H](CCC(=O)O)C(=O)N[C@H](CCCCNC(=O)CCc1cn(CCOCCOCCOCCN(CCOCCOCCOCCC(=O)N[C@H]3CSCCC(=O)N4CN5CN(C4)C(=O)CCSC[C@H](NC(=O)[C@@H](CC(=O)O)NC(=O)[C@H](Cc4cccc6ccccc46)NC(=O)[C@@H]4CCCN4C3=O)C(=O)N[C@@H](CCSC)C(=O)N[C@@H](CCCCNC(=N)N)C(=O)N[C@@H](CC(=O)O)C(=O)N[C@H](Cc3c[nH]c4ccccc34)C(=O)N[C@@H](CO)C(=O)N[C@@H]([C@@H](C)O)C(=O)N3CCC[C@H]3C(=O)N3C[C@H](O)C[C@H]3C(=O)N[C@H](Cc3c[nH]c4ccccc34)C(=O)N[C@H](C(N)=O)CSCCC5=O)CCOCCOCCOCCn3cc(CCC(=O)NCCCC[C@H]4NC(=O)[C@H](CCC(=O)O)NC(=O)[C@@H]5CCCN5C(=O)[C@H](CC(C)(C)C)NC(=O)[C@@H](NC(C)=O)CSCCC(=O)N5CN6CN(C5)C(=O)CCSC[C@H](NC(=O)[C@H](Cc5ccc(O)cc5)NC(=O)[C@@H]5CCCN5C4=O)C(=O)N[C@@H](Cc4ccccc4)C(=O)N[C@@H](C)C(=O)N[C@@H](CC(=O)O)C(=O)N4CCC[C@H]4C(=O)N[C@@H](Cc4ccc(O)cc4)C(=O)N[C@@H](CCCC)C(=O)N[C@H](C(=O)N[C@@H](C)C(N)=O)CSCCC6=O)nn3)nn1)C(=O)N1CCC[C@H]1C(=O)N[C@@H](Cc1ccc(O)cc1)C(=O)N2` [BCY13144] the “secretion of proinflammatory cytokines IFNγ and IL-2” value [2] was “No IL-2 or IFNγ secretion was observed”.

In the case of `CCCC[C@@H]1NC(=O)[C@H](Cc2ccc(O)cc2)NC(=O)[C@@H]2CCCN2C(=O)[C@H](CC(=O)O)NC(=O)[C@H](C)NC(=O)[C@H](Cc2ccccc2)NC(=O)[C@@H]2CSCCC(=O)N3CN(CN(C3)C(=O)CCSC[C@@H](C(=O)N[C@@H](C)C(N)=O)NC1=O)C(=O)CCSC[C@H](NC(C)=O)C(=O)N[C@@H](CC(C)(C)C)C(=O)N1CCC[C@H]1C(=O)N[C@@H](CCC(=O)O)C(=O)N[C@H](CCCCNC(=O)CCc1cn(CCOCCOCCOCCOCCOCCOCCOCCOCCOCCOCCNC(=O)CCOCCN(CCOCCC(=O)NCCOCCOCCOCCOCCOCCOCCOCCOCCOCCOCCn3cc(CCC(=O)NCCCC[C@H]4NC(=O)[C@H](CCC(=O)O)NC(=O)[C@@H]5CCCN5C(=O)[C@H](CC(C)(C)C)NC(=O)[C@@H](NC(C)=O)CSCCC(=O)N5CN6CN(C5)C(=O)CCSC[C@H](NC(=O)[C@H](Cc5ccc(O)cc5)NC(=O)[C@@H]5CCCN5C4=O)C(=O)N[C@@H](Cc4ccccc4)C(=O)N[C@@H](C)C(=O)N[C@@H](CC(=O)O)C(=O)N4CCC[C@H]4C(=O)N[C@@H](Cc4ccc(O)cc4)C(=O)N[C@@H](CCCC)C(=O)N[C@H](C(=O)N[C@@H](C)C(N)=O)CSCCC6=O)nn3)CCOCCC(=O)NCCOCCOCCOCCOCCOCCOCCOCCOCCOCCOCCn3cc(CCC(=O)N[C@H]4CSCCC(=O)N5CN6CN(C5)C(=O)CCSC[C@H](NC(=O)[C@@H](CC(=O)O)NC(=O)[C@H](Cc5cccc7ccccc57)NC(=O)[C@@H]5CCCN5C4=O)C(=O)N[C@@H](CCSC)C(=O)N[C@@H](CCCCNC(=N)N)C(=O)N[C@@H](CC(=O)O)C(=O)N[C@@H](Cc4c[nH]c5ccccc45)C(=O)N[C@@H](CO)C(=O)N[C@@H]([C@@H](C)O)C(=O)N4CCC[C@H]4C(=O)N4C[C@H](O)C[C@H]4C(=O)N[C@@H](Cc4c[nH]c5ccccc45)C(=O)N[C@H](C(N)=O)CSCCC6=O)nn3)nn1)C(=O)N1CCC[C@H]1C(=O)N[C@@H](Cc1ccc(O)cc1)C(=O)N2` [BCY11027], the half-life [1] was 0.59 h.

In the case of `CCCC[C@@H]1NC(=O)[C@H](Cc2ccc(O)cc2)NC(=O)[C@@H]2CCCN2C(=O)[C@H](CC(=O)O)NC(=O)[C@H](C)NC(=O)[C@H](Cc2ccccc2)NC(=O)[C@@H]2CSCCC(=O)N3CN(CN(C3)C(=O)CCSC[C@@H](C(=O)N[C@@H](C)C(N)=O)NC1=O)C(=O)CCSC[C@H](NC(C)=O)C(=O)N[C@@H](CC(C)(C)C)C(=O)N1CCC[C@H]1C(=O)N[C@@H](CCC(=O)O)C(=O)N[C@H](CCCCNC(=O)CCc1cn(CCOCCOCCOCCN(CCOCCOCCOCCn3cc(CCC(=O)NCCCC[C@H]4NC(=O)[C@H](CCC(=O)O)NC(=O)[C@@H]5CCCN5C(=O)[C@H](CC(C)(C)C)NC(=O)[C@@H](NC(C)=O)CSCCC(=O)N5CN6CN(C5)C(=O)CCSC[C@H](NC(=O)[C@H](Cc5ccc(O)cc5)NC(=O)[C@@H]5CCCN5C4=O)C(=O)N[C@@H](Cc4ccccc4)C(=O)N[C@@H](C)C(=O)N[C@@H](CC(=O)O)C(=O)N4CCC[C@H]4C(=O)N[C@@H](Cc4ccc(O)cc4)C(=O)N[C@@H](CCCC)C(=O)N[C@H](C(=O)N[C@@H](C)C(N)=O)CSCCC6=O)nn3)CCOCCOCCOCC(=O)NCCCNC(=O)Cn3cc(CCC(=O)NCCCNC(=O)COCCOCCOCCN(CCOCCOCCOCCn4cc(CCC(=O)NCCC(=O)N[C@H]5CSCCC(=O)N6CN7CN(C6)C(=O)CCSC[C@H](NC(=O)[C@@H](CC(=O)O)NC(=O)[C@H](Cc6cccc8ccccc68)NC(=O)[C@@H]6CCCN6C5=O)C(=O)N[C@@H](CCSC)C(=O)N[C@@H](CCCCNC(=N)N)C(=O)N[C@@H](CC(=O)O)C(=O)N[C@@H](Cc5c[nH]c6ccccc56)C(=O)N[C@@H](CO)C(=O)N[C@@H]([C@@H](C)O)C(=O)N5CCC[C@H]5C(=O)N5C[C@H](O)C[C@H]5C(=O)N[C@@H](Cc5c[nH]c6ccccc56)C(=O)N[C@H](C(N)=O)CSCCC7=O)nn4)CCOCCOCCOCCn4cc(CCC(=O)NCCC(=O)N[C@H]5CSCCC(=O)N6CN7CN(C6)C(=O)CCSC[C@H](NC(=O)[C@@H](CC(=O)O)NC(=O)[C@H](Cc6cccc8ccccc68)NC(=O)[C@@H]6CCCN6C5=O)C(=O)N[C@@H](CCSC)C(=O)N[C@@H](CCCCNC(=N)N)C(=O)N[C@@H](CC(=O)O)C(=O)N[C@@H](Cc5c[nH]c6ccccc56)C(=O)N[C@@H](CO)C(=O)N[C@@H]([C@@H](C)O)C(=O)N5CCC[C@H]5C(=O)N5C[C@H](O)C[C@H]5C(=O)N[C@@H](Cc5c[nH]c6ccccc56)C(=O)N[C@H](C(N)=O)CSCCC7=O)nn4)nn3)nn1)C(=O)N1CCC[C@H]1C(=O)N[C@@H](Cc1ccc(O)cc1)C(=O)N2` [BCY12970], the “fold more potent than the 1:2 format” value (CD137; 2:2 molecule vs 1:2 format) was 2.9 fold.
